Square brackets hold non-standard residues; d marks the D form. Ends that are not written are not given here. Peptide text beside a SMILES is read from it. * marks the point of attachment. Biotin = O=C1N[C@H]2[C@H](CS[C@H]2CCCCC(=O)*)N1; pS = N[C@@H](COP(=O)(O)O)C(=O)O
Key:
[1] = test system: FLAG-hPTIP; assay: Co-immunoprecipitation of mutant HA-53BP1 with FLAG-hPTIP after IR; format: cell-based, human; conditions: HEK293, IR 0 or 20 Gy, anti-FLAG immunoprecipitates
Summary of the method: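 HEK293 cells in DMEM with 10% FBS and penicillin/streptomycin at 37°C, 5% CO2. Cells co-transfected by calcium phosphate with FLAG-hPTIP and full-length HA-53BP1 carrying Ser/Thr→Ala mutations at ATM S/T-Q motifs. Cells irradiated at 0 or 20 Gy and lysed. Anti-FLAG immunoprecipitates run on SDS–PAGE and western blotted to detect co-precipitated 53BP1.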

[2] = test system: HEK293 cells; assay: 53BP1 retention at sites of DNA damage; format: cell-based; conditions: HEK293, 10 Gy IR, 45 min recovery
[3] = test system: 53BP1 Ser25 phosphorylation in HEK293 cells; assay: IR-induced phosphorylation of 53BP1 Ser25 in HEK293 cells; format: cell-based; conditions: 10 μM inhibitor pre-incubated 1 h, IR 10 Gy, western blot
[4] = molecular target: hPTIP BRCT domain pair C2 (Homo sapiens, UniProt Q6ZW49); assay: BiaCore binding to hPTIP BRCT pair C2 alone
[5] = molecular target: hPTIP-BRCT pair C1 + C2 W676A (Homo sapiens, UniProt Q6ZW49, W676A); assay: BiaCore binding to hPTIP BRCT pair C1 + C2 W676A
[6] = molecular target: hPTIP-BRCT pair C1 + C2 W929A (Homo sapiens, UniProt Q6ZW49, W929A); assay: BiaCore binding to hPTIP BRCT pair C1 + C2 W929A
[7] = molecular target: 53BP1 peptide Non(P), biotin-… (human); assay: SPR
[8] = molecular target: 53BP1 peptide Ser25(P), biotin-…p… (human); assay: SPR
[9] = molecular target: S-Q-V-F (P) peptide, biotin-GAAYDI-pSQ-VFPFAKKK
[10] = test system: BRCA1 Ser1524 phosphorylation in HEK293 cells; assay: IR-induced phosphorylation of BRCA1 at Ser1524; format: cell-based; conditions: HEK293, IR 3 Gy, siRNA depletion or rescue, western blot
[11] = test system: U2OS cells; assay: hPTIP nuclear focus formation after IR in U2OS cells; format: cell-based; conditions: 15 Gy IR, 45 min recovery
Summary of the method: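 U2OS cells on glass coverslips transiently transfected with wild-type or point-mutant FLAG-hPTIP. Irradiated 0 or 15 Gy, recovered 45 min at 37°C, then fixed, permeabilised and blocked. Anti-FLAG or anti-53BP1 (1 µg/ml) 60 min at room temperature, then Alexa488/594 secondaries (2 µg/ml) 60 min. Fluorescence microscopy; anti-FLAG foci counted in ~200 transfected cells; mean ± SD.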

[12] = test system: full-length HA-53BP1; assay: Co-immunoprecipitation of mutant FLAG-hPTIP with HA-53BP1 after IR; format: cell-based, human; conditions: HEK293, IR 0 or 20 Gy, anti-FLAG immunoprecipitates
[13] = test system: 53BP1; assay: GST-hPTIP BRCT retrieval of 53BP1 from extracts of irradiated HEK 293 cells; format: binding, human; conditions: GST fusion on glutathione-sepharose, HEK 293 extract, 10 Gy IR, western blot
[14] = test system: Chk2 Thr68 phosphorylation in HEK293 cells; assay: IR-induced phosphorylation of Chk2 at Thr68; format: cell-based; conditions: HEK293, IR 3 Gy, siRNA depletion or rescue, western blot
[15] = molecular target: GST-hPTIP (590–1069) W929A (human, UniProt Q6ZW49 590-1069, W929A); assay: SPR
[16] = molecular target: GST-hPTIP (590–1069) W676A (human, UniProt Q6ZW49 590-1069, W676A); assay: SPR
[17] = test system: 53BP1; conditions: previous report; ref [4]; cited from earlier work

Sequence of 53BP1 peptide Ser25(P), biotin-…p… (human) (Q12888 16-35): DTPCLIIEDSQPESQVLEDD
Sequence of hPTIP-BRCT pair C1 + C2 W676A (Q6ZW49 590-1069 W676A): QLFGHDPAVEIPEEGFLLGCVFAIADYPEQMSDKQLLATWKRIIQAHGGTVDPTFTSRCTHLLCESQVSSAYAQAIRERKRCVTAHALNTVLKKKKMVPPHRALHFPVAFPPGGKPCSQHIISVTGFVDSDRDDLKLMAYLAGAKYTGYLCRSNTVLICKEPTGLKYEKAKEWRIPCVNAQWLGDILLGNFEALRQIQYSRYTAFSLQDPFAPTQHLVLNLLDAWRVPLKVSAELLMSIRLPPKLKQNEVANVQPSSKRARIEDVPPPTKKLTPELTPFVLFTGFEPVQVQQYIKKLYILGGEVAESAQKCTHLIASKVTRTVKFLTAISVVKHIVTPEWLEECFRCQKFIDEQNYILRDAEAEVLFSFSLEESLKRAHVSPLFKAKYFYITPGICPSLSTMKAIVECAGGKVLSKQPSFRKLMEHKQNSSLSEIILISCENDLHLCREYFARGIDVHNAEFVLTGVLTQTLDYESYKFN
Sequence of GST-hPTIP (590–1069) W676A (Q6ZW49 590-1069 W676A): as above
Sequence of hPTIP-BRCT pair C1 + C2 W929A (Q6ZW49 590-1069 W929A): as the sequence (Q6ZW49 590-1069 W676A) above, with A87W, W340A counted along it

## 53BP1 Ser25Ala mutant
[1]
  IR-induced interaction of 53BP1 with hPTIP: abolished
[2]
  retention at sites of DNA damage: indistinguishable from the wild-type protein

## O=c1cc(-c2cccc3c2Sc2ccccc2S3)oc(N2CCOCC2)c1 [KU55933]
[3]
  IR-induced phosphorylation of 53BP1 Ser25: not in cells pre-incubated with the ATM-specific inhibitor KU55933

## O=c1cc(N2CCOCC2)oc2c(-c3cccc4c3sc3ccccc34)cccc12 [NU7441]
[3]
  IR-induced phosphorylation of 53BP1 Ser25: did not affect IR-induced phosphorylation of 53BP1 Ser25

## CC[C@H](C)[C@H](NC(=O)[C@H](CC(=O)O)NC(=O)[C@H](Cc1ccc(O)cc1)NC(=O)[C@H](C)NC(=O)[C@H](C)NC(=O)CNC(=O)CCCC[C@@H]1SC[C@@H]2NC(=O)N[C@@H]21)C(=O)N[C@@H](COP(=O)(O)O)C(=O)N[C@@H](CCC(N)=O)C(=O)N[C@H](C(=O)N[C@@H](Cc1ccccc1)C(=O)N1CCC[C@H]1C(=O)N[C@@H](Cc1ccccc1)C(=O)N[C@@H](C)C(=O)N[C@@H](CCCCN)C(=O)N[C@@H](CCCCN)C(=O)N[C@@H](CCCCN)C(=O)O)C(C)C [S-Q-V-F peptide] (Biotin-GAAYDI[pS]QVFPFAKKK-OH)
[4]
  Kd: ~0.273 µM

## CC[C@H](C)[C@H](NC(=O)[C@H](CC(C)C)NC(=O)[C@H](CS)NC(=O)[C@@H]1CCCN1C(=O)[C@@H](NC(=O)[C@H](CC(=O)O)NC(=O)CCCC[C@@H]1SC[C@@H]2NC(=O)N[C@@H]21)[C@@H](C)O)C(=O)N[C@H](C(=O)N[C@@H](CCC(=O)O)C(=O)N[C@@H](CC(=O)O)C(=O)N[C@@H](COP(=O)(O)O)C(=O)N[C@@H](CCC(N)=O)C(=O)N1CCC[C@H]1C(=O)N[C@@H](CCC(=O)O)C(=O)N[C@@H](CO)C(=O)N[C@@H](CCC(N)=O)C(=O)N[C@H](C(=O)N[C@@H](CC(C)C)C(=O)N[C@@H](CCC(=O)O)C(=O)N[C@@H](CC(=O)O)C(=O)N[C@@H](CC(=O)O)C(=O)O)C(C)C)[C@@H](C)CC [Ser25(P)] (Biotin-DTPCLIIED[pS]QPESQVLEDD-OH)
[5]
  Kd: > 1000 µM
[6]
  Kd: > 1000 µM

## GST-hPTIP (590–1069) (BRCT pairs C1 + C2) (from UniProt Q6ZW49 590-1069) (domain or fragment)
[7]
  Kd: > 1000 µM
[8]
  Kd: 0.526 µM

## GST-hPTIP (862–1069) (BRCT pair C2) (from UniProt Q6ZW49 862-1069) (domain or fragment)
[9]
  Kd: 0.273 µM

## R910Q
[10]
  phosphorylation of BRCA1 at Ser1524: could not
[11]
  nuclear focus formation after IR: little effect on the ability of hPTIP to form foci after IR
[12]
  binding of hPTIP to 53BP1 in IR-treated cells: abolished

## W676A
[11]
  nuclear focus formation after IR: prevented focus formation
[11]; ∼200 transfected cells, almost all cells
  number of nuclear foci per cell, after IR: < 10 foci
[13]
  retrieval of 53BP1 from cell extracts: prevented
[12]
  binding of hPTIP to 53BP1 in IR-treated cells: abolished

## W929A
[11]
  nuclear focus formation after IR: prevented focus formation
[12]
  binding of hPTIP to 53BP1 in IR-treated cells: abolished

## mutation of Ser29: 53BP1 with Ser29 singly mutated
[1]
  IR-induced interaction of 53BP1 with hPTIP: no effect

## wild-type 53BP1: HA-53BP1 carrying a silent mutation, refractory to silencing by siRNA
[14]
  phosphorylation of Chk2 at Thr68: could rescue

## Biotin-DTPCLIIED[pS]QPESQVLEDD [53BP1 peptide Ser25(P), biotin-DTPCLIIEDpSQPESQVLEDD]
[15]
  Kd: > 1000 µM
[16]
  Kd: > 1000 µM

B1: hPTIP BRCT pair C2: bacterially expressed GST-hPTIP (862–1069) (protein, UniProt Q6ZW49 862-1069, looked up, fragment)
chain: TPELTPFVLFTGFEPVQVQQYIKKLYILGGEVAESAQKCTHLIASKVTRTVKFLTAISVVKHIVTPEWLEECFRCQKFIDEQNYILRDAEAEVLFSFSLEESLKRAHVSPLFKAKYFYITPGICPSLSTMKAIVECAGGKVLSKQPSFRKLMEHKQNSSLSEIILISCENDLHLCREYFARGIDVHNAEFVLTGVLTQTLDYESYKFN
modifications: GST tag
[17]
  retrieval of phosphorylated 53BP1 from extracts of irradiated cells: could retrieve phosphorylated 53BP1 from extracts of irradiated cells
